Test results from ChEMBL document CHEMBL1123950, “N-(Retinoyl)amino acids. Synthesis and chemopreventive activity in vitro” (1988).

System: Cricetinae gen. sp.
Assay: Reversal of keratinization in vitamin A deficient hamster trachea culture
Format: functional, Cricetulus griseus
Settings: read-out: ED50 (the source's name)
How it was run: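 Tracheas from 29-31-day-old hamsters kept on a vitamin A free diet, cultured in serum-free CMRL 1066 (insulin 1.0 μg/mL, hydrocortisone hemisuccinate 0.1 μg/mL, glutamine 2 mM, Garamycin 50 μg/mL), 50% O2/45% N2/5% CO2, rocked at 36 °C. Retinoid-free for 3 days, then retinoid in DMSO (0.1% final) for 7 days. Fixed in formalin; squamous metaplasia graded mild 2-10%, marked 10-40%, severe >40%.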

| EC50 | Structure (SMILES) |
| --- | --- |
| 0.03 nM | CC1=C(/C=C/C(C)=C/C=C/C(C)=C\C(=O)O)C(C)(C)CCC1 [ISOTRETINOIN] |
| 0.1 nM | CC1=C(/C=C/C(C)=C/C=C/C(C)=C/C(=O)NCCO)C(C)(C)CCC1 |
| 0.03 nM | CC1=C(/C=C/C(C)=C/C=C/C(C)=C/C(=O)O)C(C)(C)CCC1 [TRETINOIN] |
| 1 nM | CCNC(=O)/C=C(C)/C=C/C=C(C)/C=C/C1=C(C)CCCC1(C)C |
